Assay results taken from ChEMBL document CHEMBL1122206, “Use of adenine nucleotide derivatives to assess the potential of exo-active-site-directed reagents as species- or isozyme-specific enzyme inactivators. 5. Interactions of adenosine 5'-triphosphate derivatives with rat pyruvate kinases, Escherichia coli thymidine kinase, and yeast and rat …” (1982).

Columns and labels:
[1] = target: T1, Hexokinase-2 (Rattus norvegicus) (UniProt P27881); assay: Time dependent inhibition of hexokinase 2 activity after 6 h, at 5 mM compound
T1 sequence (whole entry): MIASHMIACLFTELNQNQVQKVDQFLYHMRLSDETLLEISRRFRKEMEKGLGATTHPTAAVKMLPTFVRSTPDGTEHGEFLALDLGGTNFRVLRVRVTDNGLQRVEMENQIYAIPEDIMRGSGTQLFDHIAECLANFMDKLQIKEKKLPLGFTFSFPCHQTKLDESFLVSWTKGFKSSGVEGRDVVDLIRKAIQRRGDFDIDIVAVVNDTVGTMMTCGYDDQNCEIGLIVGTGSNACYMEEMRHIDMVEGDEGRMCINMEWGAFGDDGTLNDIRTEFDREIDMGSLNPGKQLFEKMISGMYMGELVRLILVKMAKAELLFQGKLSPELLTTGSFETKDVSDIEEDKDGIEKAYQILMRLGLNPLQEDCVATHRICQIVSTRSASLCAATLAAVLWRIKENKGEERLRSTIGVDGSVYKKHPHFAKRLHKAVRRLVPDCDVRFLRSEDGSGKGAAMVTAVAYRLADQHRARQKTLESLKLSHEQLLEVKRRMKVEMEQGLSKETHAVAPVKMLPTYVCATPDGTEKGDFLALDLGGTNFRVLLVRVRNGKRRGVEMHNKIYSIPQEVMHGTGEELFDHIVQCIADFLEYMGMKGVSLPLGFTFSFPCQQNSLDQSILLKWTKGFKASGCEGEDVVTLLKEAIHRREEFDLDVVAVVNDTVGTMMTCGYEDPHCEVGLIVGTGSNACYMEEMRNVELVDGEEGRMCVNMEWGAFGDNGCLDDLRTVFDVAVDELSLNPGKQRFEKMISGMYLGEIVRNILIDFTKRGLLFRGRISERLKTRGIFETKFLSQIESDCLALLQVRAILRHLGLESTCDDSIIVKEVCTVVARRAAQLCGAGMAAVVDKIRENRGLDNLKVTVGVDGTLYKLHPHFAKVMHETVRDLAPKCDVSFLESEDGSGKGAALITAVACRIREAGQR

[2] = target: T1, Hexokinase-2 (Rattus norvegicus); assay: Substrate activity against Rat hexokinase II as 1:1 Mg complex at 5.0 mM
How it was run: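 Hexokinase activity read at 22 °C as A340 change, coupled to glucose-6-phosphate dehydrogenase, in 0.05 M Tris-HCl pH 7.6 with 6.6 mM MgCl2, 10 mM α-D-glucose and 0.93 mM NADP. Donor was 5.0 mM MgATP derivative (1:1 Mg complex) in place of ATP. Yeast HK was isoelectric-focused. Rat HK I and III came from electrofocused liver extract, HK II from dialysed muscle extract.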

[3] = Compound was tested for substrate constants with yeast hexokinase. Maximal velocity Vmax was reported
How it was run: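 Hexokinase KM and Vmax taken from linear double-reciprocal plots of initial velocity vs. nucleotide level. Assays at 22 °C, coupled to glucose-6-phosphate dehydrogenase (A340), in 0.05 M Tris-HCl pH 7.6 with 6.6 mM MgCl2, 10 mM glucose and 0.93 mM NADP. Yeast HK was isoelectric-focused. Rat HK I and III came from liver, HK II from muscle (male Sprague-Dawley).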

Saccharomyces cerevisiae = assay: Compound was tested for time dependent inhibition of hexokinase activity after 6 hr, at 0 degrees celsius, with 10 mM ATP derivative in yeast hexokinase

Compound `Nc1ncnc2c1ncn2[C@@H]1O[C@H](COP(=O)(O)OP(=O)(O)OP(=O)(O)O)[C@@H](O)[C@H]1O` has an inhibition [1] of 0%, a Relative velocity [2] of 1 and a Vmax [3] of 100%. For the same compound, the inhibition (Saccharomyces cerevisiae) was 0%.
